Unmarked numbers belong to inactive results. The source made the active and inactive calls.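 How the source made its calls: active means GFP response vs DMSO above 150% with enough events counted; inconclusive means fewer than 70 events counted for a yeast strain; inactive means the rest.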
Assay: yeast TOR reporter LAP4-GFP retest – cell-based, third cherry pick, flow cytometry, confirmation (AID 504338);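 further: ratio to plate DMSO wells so 100% equals DMSO level rather than 0%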
Settings: S. cerevisiae LAP4-GFP strain, 3 h, at 10 µM, active compounds read high
Summary of the method: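 Material: Saccharomyces cerevisiae strain expressing LAP4-GFP fusion protein / Compound: 10 µM, one concentration / Incubation: compound exposure for 3 h at 30 °C / Detection: high-throughput flow cytometry of GFP, single-cell scatter gate / Measure: median GFP fluorescence as percent of plate DMSO-well average / Benchmarks: rapamycin 400 ng/mL high, DMSO low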
Nc1ncnc(Nc2cc(Cl)cc(Cl)c2)c1[N+](=O)[O-] showed a GFP response vs DMSO of 101%. CSc1nc(S(C)(=O)=O)nc2[nH]c(=O)[nH]c12 gave a GFP response vs DMSO of 104%. In the case of O=C(O)c1ccc2cccnc2c1O, the GFP response vs DMSO is reported as 106%. Compound O=C(Nc1ccccc1Cl)ON=C1c2ccccc2-c2ccccc21 has a GFP response vs DMSO of 108%. Nc1nc(NCCOCCO)nc(Nc2cccc(F)c2)c1[N+](=O)[O-] showed a GFP response vs DMSO of 104%. In the case of Cc1ccc(C(=O)Nc2nc(-c3ccccn3)cs2)o1, the GFP response vs DMSO is reported as 103%. For Nc1ccc(O)c2c1C(=O)c1ccccc1C2=O, the GFP response vs DMSO was 98.6%. With C[n+]1cccc2c(Br)ccc([O-])c21 the GFP response vs DMSO was 104%. For Oc1c(Cl)cc(Cl)c2cccnc12, the GFP response vs DMSO was 188% (active). In the case of OCCNc1ncnc2ccc(Br)cc12, the GFP response vs DMSO is reported as 98.6%. Compound O=c1cc(C(F)(F)F)[nH]c2c(OC(F)(F)F)cccc12 has a GFP response vs DMSO of 98.6%. COc1cccc2c(Cl)c(CCCl)c(C)nc12 showed a GFP response vs DMSO of 104%. With COc1cccc(NC(=O)CC(C)=O)c1 the GFP response vs DMSO was 101%. Work on Cc1nc(Nc2ccc(Cl)cc2)c(C#N)c(=O)[nH]1 yielded a GFP response vs DMSO of 107%. In the case of Nc1c(O)ccc2c1C(=O)c1ccccc1C2=O, the GFP response vs DMSO is reported as 101%. Compound CC(C)Nc1ncnc2ccc(Br)cc12 has a GFP response vs DMSO of 106%. Compound CC1=CN2C(=N)/C(=C/c3ccc(C)o3)C(=O)N=C2S1 has a GFP response vs DMSO of 104%. Work on CCC(C)Nc1nc(N)c([N+](=O)[O-])c(Nc2cc(OC)ccc2OC)n1 (centres undefined) yielded a GFP response vs DMSO of 101%. Work on COc1ccccc1Nc1nc(NCCCN(C)C)nc(N)c1[N+](=O)[O-] yielded a GFP response vs DMSO of 103%.

— PubChem BioAssay AID504338 (NMMLSC, 2011)
